Experimental data: paper PMC3375352 (Journal of Medicinal Chemistry, 2012)

Tests used:
[1] = cited from earlier work
HeLa cells = experiment: cellular platinum uptake by GFAAS; format: cell-based, human; settings: 10 µM, 4 h exposure
Procedure, shortened: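 HeLa cells were seeded at 3×10⁵ cells/well, grown 48 h, then exposed to test compound (10 µM final) for 4 h. Cell-free medium wells served as blanks for nonspecific Pt adsorption, and parallel wells were trypsinised and counted with trypan blue. Wells were washed twice with pH 7.4 PBS and digested in hot (≈90 °C) concentrated nitric acid for 2 h. Pt was measured by GFAAS, blank-subtracted and normalised per cell; errors were derived by error propagation.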

[2] = test system: U2OS (human osteosarcoma); experiment: MTT cytotoxicity assay, U2OS; format: cell-based; settings: read-out: IC50 U2OS, 72 h continuous treatment
Procedure, shortened: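 Cells were grown as adherent monolayers in DMEM with 10% FBS and 1% penicillin/streptomycin at 37 °C, humidified 5% CO₂. 2000 cells/well were seeded and left for 24 h. Medium was replaced with test compound dilutions from 1–3 mM aqueous stocks for 72 h. MTT (0.8 mg/mL in DMEM) was added for 4 h, and formazan was dissolved in DMSO with 10% pH 10.5 glycine buffer. A555 was normalised to Pt-free controls and IC50 interpolated from % viability curves. Values are means of ≥3 independent experiments, each with six replicates per concentration; errors are standard deviations.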

[3] = test system: nuclear DNA of HeLa cells; experiment: intracellular DNA platination by GFAAS; format: cell-based, human; settings: 100 µM for 4 h, then 16 h in platinum-free medium
Procedure, shortened: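 Five million HeLa cells were seeded, treated next day, and floating plus attached cells were pooled (trypsin), pelleted at 4 °C and washed with ice-cold PBS. Cells were lysed in DNAzol with 100 µg/mL RNase A. DNA was ethanol-precipitated, redissolved in 8 mM NaOH and quantified by UV-visible spectroscopy, and Pt was measured by GFAAS (pmol Pt/µg DNA). Values are means ± SD of ≥3 experiments.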

Row | Compound | stability in water [1] | HeLa Cellular Uptake (HeLa cells) | IC50 [2] | Pt/DNA [3]
1 | N.N.O=C([O-])C1(C(=O)[O-])CCC1.[Pt+2] [carboplatin] | stable for up 60 d | – | – | –
2 | N.N.[Cl][Pt][Cl] [cisplatin, cis-diamminedichloroplatinum(II)] | – | 14 ± 2 ng Pt/10^6 cells | 5 ± 2 µM | 1.58 ± 0.97 pmol/µg
